V1R ag counter: counter-screen for oxytocin receptor agonists: human V1a receptor agonists | P37288 | CHO-V1R cells, Fluo-8 calcium fluorescence, agonist mode; 0% DMSO, 100% 3 nM vasopressin | activation, % at 3 µM | hit rate 0.25% among 320,000;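 active = activation above the mean activation of all tested compounds plus 3 SD, per screening run, cut at about 20% in these data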;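 note: signal is peak over basal fluorescence ratio across a 100 second FLIPR read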
OXTR potentiator: potentiates the human oxytocin receptor response; activation, % at 3 µM; CHO-OTR cells, Fluo-8 calcium fluorescence, potentiator mode; 0% = oxytocin EC15, 100% = EC100; hit rate 0.061% among 320,000; P30559;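 active = activation above that plate's cutoff, the mean activation of tested compounds plus 3 SD, cut at about 6.6% in these data, passing the limit was not always enough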;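 note: 100% uses oxytocin at 75 nM as the full agonist control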
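Material: human OTR in CHO cells. Compound: 3.0 µM, one dose. Timing: compound 6 min at room temperature before oxytocin, 100 s read. Evaluation: % activation of max/min ratio relative to oxytocin controls. Replication: single well per compound, singlicate. Signal: Fluo-8 calcium dye fluorescence.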
OXTR ag: human OXTR agonism; activation, % at 3 µM; AID 2435; hit rate 0.32% among 320,000; CHO-OTR cells, Fluo-8 calcium fluorescence; normalized: DMSO 0%, oxytocin 100%; P30559;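 active = activation above the mean of all tested compounds plus 3 SD, cutoff set per screening run, cut at about 20% in these data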;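 note: peak over basal fluorescence ratio from a 100 s FLIPR kinetic read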
OX1R antag-1: OX1R (human) antagonism; O43613; OX1R-expressing cells, FRET antagonist read-out; inhibition, % at 6.6 µM; hit rate 1.8% among 330,000; AID 485270; in the data active = inhibition mostly above about 38%, no sharp cut-off; inactive = mostly below about 40%;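 note: 0% = agonist challenge alone and 100% = reference antagonist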
Target sequence (O43613 whole entry, looked up): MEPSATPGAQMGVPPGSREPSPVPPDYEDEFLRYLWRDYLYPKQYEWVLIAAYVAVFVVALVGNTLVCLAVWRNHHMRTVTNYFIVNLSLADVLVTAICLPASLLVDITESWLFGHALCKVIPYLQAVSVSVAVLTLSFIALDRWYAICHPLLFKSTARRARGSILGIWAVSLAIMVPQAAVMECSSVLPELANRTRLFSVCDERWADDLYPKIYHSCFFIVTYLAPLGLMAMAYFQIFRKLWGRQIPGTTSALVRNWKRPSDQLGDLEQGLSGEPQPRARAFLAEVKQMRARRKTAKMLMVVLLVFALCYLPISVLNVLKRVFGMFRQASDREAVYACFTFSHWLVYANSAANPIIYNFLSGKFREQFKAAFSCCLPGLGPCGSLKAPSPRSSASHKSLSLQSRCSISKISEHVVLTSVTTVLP
CHO parental Ca: counter-screen for OX1R antagonists: effect in parental CHO cells; parental CHO-K1, ATP-induced calcium, Fluo-8 fluorescence; inhibition, % at 5.6 µM; hit rate 0.63% among 330,000; AID 463079;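 active = inhibition above that plate's mean sample inhibition plus 3 SD, cut at about 26% in these data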;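 note: 0% = ATP-challenged DMSO wells and 100% = DMSO wells without ATP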
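Test system: parental CHO cells; detection: calcium-sensitive Fluo-8 fluorescence; evaluation: percent inhibition of calcium signal; also added: ATP as calcium-mobilizing challenge; repeats: one well per compound; control set: ATP-challenged DMSO wells low, unchallenged DMSO wells high; compound: single nominal dose of 5.6 µM per compound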
OX1R antag-2: human HCRTR1 antagonism; CHO/OX1R cells, Fluo-8 calcium fluorescence, orexin A; inhibition, % at 5 µM; hit rate 0.43% among 330,000;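 active = inhibition above its plate's threshold, mean inhibition of all tested compounds on the plate plus 3 SD, cut at about 37% in these data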;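 note: 0% = orexin A challenge wells and 100% = SB-334867-A antagonist wells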
Numbers without * were called inactive. Only some compounds are listed: those with a hit (about 2.7% of all), similar ones and a draw of the others.

Screening Cc1ccc(C(C)NC(=O)CSc2ccc(S(=O)(=O)N3CCOCC3)cn2)cc1C (stereo unspecified) returned V1R ag counter 0, OXTR potentiator -3, OXTR ag -2, OX1R antag-1 3, CHO parental Ca -28 and OX1R antag-2 -22.
For O=C(N/C(=C\c1ccc([N+](=O)[O-])cc1)C(=O)N1CCCCC1)c1ccccc1Br the results were V1R ag counter 1, OXTR potentiator -15, OXTR ag 1, OX1R antag-1 51*, CHO parental Ca -28 and OX1R antag-2 -31.
`Cc1c(NC(=O)COc2c(F)c(F)c(F)c(F)c2F)c(=O)n(-c2ccccc2)n1C` gave V1R ag counter 0, OXTR potentiator 3, OXTR ag 0, OX1R antag-1 14, CHO parental Ca -3 and OX1R antag-2 -17.
`N#Cc1ccc2[nH]c(CO)c(-c3ccccc3)c2c1` gave V1R ag counter 6, OXTR potentiator -11, OXTR ag 6, OX1R antag-1 27, CHO parental Ca -20 and OX1R antag-2 -38.
For COc1cccc(NC(=O)N2CCC(n3nnc4ccccc43)CC2)c1 the results were V1R ag counter 0, OXTR potentiator -18, OXTR ag -1, OX1R antag-1 10, CHO parental Ca -19 and OX1R antag-2 -38.
For Cc1ccc2nc(SCC(=O)Nc3cccc([N+](=O)[O-])c3)[nH]c2c1 the results were V1R ag counter 3, OXTR potentiator -6, OXTR ag 0, OX1R antag-1 14, CHO parental Ca 12 and OX1R antag-2 53*.
`Cc1ccc(N(CC(O)CN2CCOCC2)S(=O)(=O)c2ccc([N+](=O)[O-])cc2)cc1` (stereo unspecified) gave V1R ag counter 0, OXTR potentiator -11, OXTR ag 1, OX1R antag-1 38*, CHO parental Ca -21 and OX1R antag-2 -20.
`CCC(COC)Oc1cc(NCc2ccccc2)c2ncn(C(C)C)c2c1` (stereo unspecified) gave V1R ag counter 3, OXTR potentiator 1, OXTR ag 0, OX1R antag-1 35*, CHO parental Ca -3 and OX1R antag-2 13.
Screening CCN(C[C@H]1N[C@@](C)(C(=O)OC)[C@H]2C(=O)N(C)C(=O)[C@@H]12)C(=O)Nc1ccc(OC)cc1 returned V1R ag counter 0, OXTR potentiator -6, OXTR ag 1, OX1R antag-1 5, CHO parental Ca -11 and OX1R antag-2 -14.
O=C(/C=C/c1ccco1)Nc1ccc2nn(-c3ccccc3)nc2c1 was read as V1R ag counter 0, OXTR potentiator 2, OXTR ag 0, OX1R antag-1 77*, CHO parental Ca 6 and OX1R antag-2 18.
For CC(C)Cc1ccc(CN2CCCC(NC(=O)c3cccc(-n4cnnc4)c3)C2)cc1 (stereo unspecified) the results were V1R ag counter 3, OXTR potentiator -2, OXTR ag 2, OX1R antag-1 18, CHO parental Ca -16 and OX1R antag-2 -13.
For O=C(CNC(=O)c1cccs1)c1ccc([N+](=O)[O-])cc1 the results were V1R ag counter 0, OXTR potentiator -5, OXTR ag -1, OX1R antag-1 59*, CHO parental Ca -8 and OX1R antag-2 0.
C=C1/C=C(\C)C(C)(O)CC(O)CC(=O)C(O)C(O)C(C)CC(C)OC(=O)/C(C)=C/CC/C=C/C(OC)C(O)CC(C)C1 (stereo unspecified) was read as V1R ag counter 1, OXTR potentiator -8, OXTR ag 1, OX1R antag-1 5, CHO parental Ca -19 and OX1R antag-2 -10.
`Cc1cccc(C)c1NC(=O)CNC(=O)c1cccnc1` gave V1R ag counter -1, OXTR potentiator -2, OXTR ag 0, OX1R antag-1 12, CHO parental Ca 1 and OX1R antag-2 -3.
Screening CCc1c(-c2ccccc2)nc2sc3c(c2c1N)CCCC3 returned V1R ag counter 1, OXTR potentiator -12, OXTR ag -3, OX1R antag-1 49*, CHO parental Ca 1 and OX1R antag-2 -8.
Screening Cc1ccc(-n2nc(CN3CCOCC3)c(-c3ccccc3)c2N)c(C)c1 returned V1R ag counter 0, OXTR potentiator -6, OXTR ag -1, OX1R antag-1 8, CHO parental Ca -18 and OX1R antag-2 -18.
O=S(=O)(c1ccccc1)N(CC1CO1)c1cccc2ccccc12 (stereo unspecified) was read as V1R ag counter 0, OXTR potentiator 3, OXTR ag -1, OX1R antag-1 67*, CHO parental Ca -16 and OX1R antag-2 12.
Screening Cc1nn(C2CCS(=O)(=O)C2)c(C)c1CN(C)C(=O)c1ccccc1 (stereo unspecified) returned V1R ag counter 1, OXTR potentiator 2, OXTR ag 1, OX1R antag-1 2, CHO parental Ca -8 and OX1R antag-2 -4.
For COc1ccc(Cl)cc1NC(=O)CSc1nnc(Cc2ccc(C)cc2)c(=O)[nH]1 the results were V1R ag counter 0, OXTR potentiator -3, OXTR ag 1, OX1R antag-1 50*, CHO parental Ca -5 and OX1R antag-2 -15.
`COc1ccccc1C(=O)OCC#CCSc1nnc(-c2cccc3ccccc23)o1` gave V1R ag counter 3, OXTR potentiator -4, OXTR ag 5, OX1R antag-1 49*, CHO parental Ca -11 and OX1R antag-2 18.
`Cc1nn(S(=O)(=O)c2ccc(F)cc2)c(C)c1S(=O)(=O)N1CCCCC1` gave V1R ag counter -1, OXTR potentiator -11, OXTR ag 1, OX1R antag-1 10, CHO parental Ca -3 and OX1R antag-2 -8.
Cc1ccc(C)c(C(=O)COC(=O)c2n[nH]c3ccccc23)c1 was read as V1R ag counter 1, OXTR potentiator -6, OXTR ag 1, OX1R antag-1 36*, CHO parental Ca -16 and OX1R antag-2 -14.
`Cc1cc(C)c(NC(=O)C2CCCO2)c(C)c1` (stereo unspecified) gave V1R ag counter 0, OXTR potentiator -5, OXTR ag 0, OX1R antag-1 10, CHO parental Ca -1 and OX1R antag-2 -13.
For CCN(CC)c1ccc(NC(=O)/C=C\c2ccccc2Cl)cc1 the results were V1R ag counter 0, OXTR potentiator -8, OXTR ag -1, OX1R antag-1 40*, CHO parental Ca -18 and OX1R antag-2 12.
Cc1ccc(NC(=O)COC(=O)C2(CC(=O)NC(C)C)CCCC2)cc1C was read as V1R ag counter 1, OXTR potentiator 3, OXTR ag -2, OX1R antag-1 5, CHO parental Ca -8 and OX1R antag-2 8.
`O=C(Cn1ncn2nc(-c3ccccc3)cc2c1=O)NCc1ccccn1` gave V1R ag counter 6, OXTR potentiator -5, OXTR ag 2, OX1R antag-1 14, CHO parental Ca -3 and OX1R antag-2 -18.
For CCS(=O)(=O)c1ncc(Cl)c(C(=O)Nc2ccc(S(=O)(=O)N3CCCC(C)C3)cc2)n1 (stereo unspecified) the results were V1R ag counter -1, OXTR potentiator -7, OXTR ag -2, OX1R antag-1 31, CHO parental Ca 47* and OX1R antag-2 41*.
